From ChEMBL document CHEMBL1641587, “Indole-3-piperazinyl derivatives: novel chemical class of 5-HT(6) receptor antagonists” (Bioorg Med Chem Lett, 2011)
Active and inactive are the calls of the source. The calls are words filed in the database; no cut-off is given here.

Key:
[1] = target: T1, 5-hydroxytryptamine receptor 6 (Homo sapiens, UniProt P50406); test: Displacement of [3H]LSD from human cloned 5HT6 receptor expressed in human HeLa cells by glass fiber filtration assay; format: cell-based
Procedure, shortened: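 Radioligand binding to human cloned 5-HT6 receptors stably expressed in HeLa cells. Ki values were determined.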

[2] = Selectivity ratio of IC50 for histamine H1 receptor to IC50 for human recombinant 5HT6 receptor
[3] = Selectivity ratio of IC50 for NET to IC50 for human recombinant 5HT6 receptor
[4] = Selectivity ratio of IC50 for dopamine D2 receptor to IC50 for human recombinant 5HT6 receptor
[5] = Selectivity ratio of IC50 for SERT to IC50 for human recombinant 5HT6 receptor
[6] = target: T1, 5-hydroxytryptamine receptor 6; test: Antagonist activity at human recombinant 5HT6 receptor expressed in CHO cells assessed as inhibition of 5-HT-stimulated cAMP accumulation by luminometry; format: functional, cell-based
Procedure, shortened: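 Non-radioactive cell-based functional assay in CHO cells expressing 5-HT6 receptor; antagonism read as inhibition of 5-HT-stimulated cAMP accumulation. IC50 and Kb values derived, each the mean of two experiments.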

[7] = Metabolic stability in Wistar rat liver microsomes at 2.5 uM after 0.5 hrs; format: ADME, Microsome
Procedure, shortened: (§1)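 Wistar rat or human liver microsomes were incubated with 2.5 µM compound for 0.5 h, and % metabolized was measured.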

Cytochrome P450 3A4 = Cytochrome P450 3A4 (Homo sapiens, UniProt P08684); test: Inhibition of human CYP3A4; format: ADME
Procedure, shortened: (§2)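 Isoform-selective assays using heterologously expressed human CYP2D6 or CYP3A4. IC50 is the mean of duplicate determinations.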

[8] = Metabolic stability in human liver microsomes at 2.5 uM after 0.5 hrs; format: ADME, Microsome; procedure, shortened: as §1
Cytochrome P450 2D6 = Cytochrome P450 2D6 (Homo sapiens, UniProt P10635); test: Inhibition of human CYP2D6; format: ADME; procedure, shortened: as §2
[9] = Clearance in Wistar rat at 5 mg/kg, po; format: ADME, organism-based; design: dose 5 mg/kg, route oral; details: in vivo
Procedure, shortened: (§3)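 Fasted male Wistar rats received a 5 mg/kg dose orally or iv, with water for injection as vehicle for both routes. n = 3 per route. Plasma parameters were derived per route: AUC, Cmax, t1/2, Vz, clearance, and oral bioavailability (F).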

[10] = Apparent volume of distribution in Wistar rat at 5 mg/kg, iv; format: ADME, organism-based; design: dose 5 mg/kg, route intravenous; details: in vivo, read-out: Vz; procedure, shortened: as §3
[11] = Oral bioavailability in Wistar rat at 5 mg/kg; format: ADME, organism-based; details: in vivo; procedure, shortened: as §3
[12] = Clearance in Wistar rat at 5 mg/kg, iv; format: ADME, organism-based; design: dose 5 mg/kg, route intravenous; details: in vivo; procedure, shortened: as §3
[13] = Cmax in Wistar rat at 5 mg/kg, po; format: ADME, organism-based; design: dose 5 mg/kg, route oral; details: in vivo; procedure, shortened: as §3
Rattus norvegicus [14] = test: Apparent volume of distribution in Wistar rat at 5 mg/kg, po; format: ADME, organism-based; design: dose 5 mg/kg, route oral; details: in vivo; procedure, shortened: as §3
[15] = AUC in Wistar rat at 5 mg/kg, iv; format: ADME, organism-based; design: dose 5 mg/kg, route intravenous; details: plasma; procedure, shortened: as §3
[16] = AUC in Wistar rat at 5 mg/kg, po; format: ADME, organism-based; design: dose 5 mg/kg, route oral; details: plasma; procedure, shortened: as §3
Rattus norvegicus [17] = organism: Rattus norvegicus; details: 10 mg/kg
[18] = Half life in Wistar rat at 5 mg/kg, iv; format: ADME, organism-based; design: dose 5 mg/kg, route intravenous; details: in vivo; procedure, shortened: as §3
Rattus norvegicus [19] = test: Cognitive enhancing effect in Wistar rat at 10 mg/kg, po by novel object recognition test; format: functional, organism-based; design: dose 10 mg/kg
Procedure, shortened: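 Novel object recognition test in male Wistar rats. Drug or vehicle (PEG 400 50% v/v, 1 mL/kg) was given p.o. 60 min before the test, n=6-9/group. Read-out was exploration time of the familiar versus the novel object, given as mean SEM and analysed by paired t test.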

[20] = Cmax in Wistar rat at 5 mg/kg, iv; format: ADME, organism-based; design: dose 5 mg/kg, route intravenous; details: in vivo; procedure, shortened: as §3
[21] = Half life in Wistar rat at 5 mg/kg, po; format: ADME, organism-based; design: dose 5 mg/kg, route oral; details: in vivo; procedure, shortened: as §3

T1 sequence (P50406 whole entry): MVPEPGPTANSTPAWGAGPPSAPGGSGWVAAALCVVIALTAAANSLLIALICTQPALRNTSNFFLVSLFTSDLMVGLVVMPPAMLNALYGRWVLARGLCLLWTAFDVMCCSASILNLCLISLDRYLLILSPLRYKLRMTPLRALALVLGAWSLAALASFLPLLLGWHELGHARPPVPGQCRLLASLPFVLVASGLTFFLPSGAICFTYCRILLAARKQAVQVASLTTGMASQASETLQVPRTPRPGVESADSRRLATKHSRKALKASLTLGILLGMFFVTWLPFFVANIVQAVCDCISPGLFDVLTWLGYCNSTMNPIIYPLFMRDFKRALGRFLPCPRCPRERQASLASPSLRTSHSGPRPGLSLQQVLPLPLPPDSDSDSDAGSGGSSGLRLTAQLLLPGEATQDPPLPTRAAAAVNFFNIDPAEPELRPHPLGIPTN
Chain of Cytochrome P450 3A4 (P08684 whole entry, canonical isoform): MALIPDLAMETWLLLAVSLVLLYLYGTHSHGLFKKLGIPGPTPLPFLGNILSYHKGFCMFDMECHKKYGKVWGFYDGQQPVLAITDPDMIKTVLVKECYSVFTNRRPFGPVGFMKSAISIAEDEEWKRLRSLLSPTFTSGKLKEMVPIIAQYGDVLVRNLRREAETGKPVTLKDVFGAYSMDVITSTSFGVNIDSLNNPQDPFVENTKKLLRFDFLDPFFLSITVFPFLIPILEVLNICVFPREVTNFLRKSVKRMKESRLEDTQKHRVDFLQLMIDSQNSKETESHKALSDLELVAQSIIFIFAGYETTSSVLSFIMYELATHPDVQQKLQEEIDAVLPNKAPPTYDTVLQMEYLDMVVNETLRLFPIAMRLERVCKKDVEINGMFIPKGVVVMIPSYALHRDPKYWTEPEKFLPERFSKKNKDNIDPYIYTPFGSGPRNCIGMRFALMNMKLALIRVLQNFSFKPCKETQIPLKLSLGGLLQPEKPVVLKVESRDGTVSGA
Chain of Cytochrome P450 2D6 (P10635 whole entry): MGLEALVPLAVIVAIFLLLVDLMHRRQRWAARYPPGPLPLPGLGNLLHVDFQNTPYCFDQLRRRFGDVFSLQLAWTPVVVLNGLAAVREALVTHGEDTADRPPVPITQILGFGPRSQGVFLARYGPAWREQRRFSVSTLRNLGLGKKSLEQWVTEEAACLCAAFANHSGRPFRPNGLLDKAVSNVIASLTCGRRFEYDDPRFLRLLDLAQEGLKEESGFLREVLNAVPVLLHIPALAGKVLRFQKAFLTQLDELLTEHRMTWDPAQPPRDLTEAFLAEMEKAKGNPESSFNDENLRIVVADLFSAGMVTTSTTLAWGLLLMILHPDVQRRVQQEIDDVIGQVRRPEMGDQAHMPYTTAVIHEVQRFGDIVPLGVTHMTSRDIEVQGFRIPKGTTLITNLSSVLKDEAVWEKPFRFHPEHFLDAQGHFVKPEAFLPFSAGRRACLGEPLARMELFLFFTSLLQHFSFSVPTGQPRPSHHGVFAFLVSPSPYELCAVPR

CCN1CCN(c2cn(S(=O)(=O)c3ccc4ccccc4c3)c3cc(Cl)ccc23)CC1
Ki [1]: 0.0255 µM

CCN1CCN(c2cn(S(=O)(=O)c3ccccc3Br)c3ccc(Cl)cc23)CC1
Ki [1]: 0.0203 µM

CCN1CCN(c2cn(S(=O)(=O)c3ccc(OC)cc3)c3cc(Cl)ccc23)CC1
Ki [1]: 0.0823 µM

CC(C)c1ccc(S(=O)(=O)n2cc(N3CCN(C)CC3)c3ccc(Cl)cc32)cc1
Ki [1]: 0.0553 µM

CCN1CCN(c2cn(S(=O)(=O)c3ccc(C(C)C)cc3)c3ccccc23)CC1
Ki [1]: 0.0086 µM

CN1CCN(c2cn(S(=O)(=O)c3ccccc3Br)c3ccccc23)CC1
Ki [1]: 0.0152 µM

CN1CCN(c2cn(S(=O)(=O)c3cccc(Cl)c3)c3ccc(Br)cc23)CC1
Ratio IC50 [2]: > 50
Ratio IC50 [3]: > 50
Ki [1]: 0.0078 µM
Ratio IC50 [4]: > 50
Ratio IC50 [5]: > 50
IC50 [6]: 1.53 µM
Kb [6]: 0.003 µM

CN1CCN(c2cn(S(=O)(=O)c3ccccc3)c3ccccc23)CC1
Ki [1]: 0.0159 µM

CN1CCN(c2cn(S(=O)(=O)c3ccccc3Br)c3cc(Cl)ccc23)CC1
Ki [1]: 0.0302 µM

CCN1CCN(c2cn(S(=O)(=O)c3cc(OC)ccc3OC)c3cc(Cl)ccc23)CC1
Ki [1]: 0.0635 µM

CCN1CCN(c2cn(S(=O)(=O)c3ccc(F)cc3)c3ccc(Br)cc23)CC1
Ki [1]: 0.0106 µM

CN1CCN(c2cn(S(=O)(=O)c3ccccc3Br)c3ccc(Br)cc23)CC1
Ki [1]: 0.0102 µM

CN1CCN(c2cn(S(=O)(=O)c3cccc(Cl)c3)c3ccccc23)CC1
Ki [1]: 0.0108 µM

CN1CCN(c2cn(S(=O)(=O)c3ccc(F)cc3)c3ccc(Br)cc23)CC1
% metabolism at 0.5 h, 2.5 µM [7]: 99%
IC50 (Cytochrome P450 3A4): 4.61 µM
% metabolism at 0.5 h, 2.5 µM [8]: 96%
Ratio IC50 [2]: > 50
Ratio IC50 [3]: > 50
Ki [1]: 0.0092 µM
Ratio IC50 [4]: > 50
Ratio IC50 [5]: > 50
IC50 (Cytochrome P450 2D6): 28.8 µM
IC50 [6]: 0.322 µM
Kb [6]: 0.0006 µM

CC(C)c1ccc(S(=O)(=O)n2cc(N3CCN(C)CC3)c3cc(Br)ccc32)cc1
Ki [1]: 0.0232 µM

CCN1CCN(c2cn(S(=O)(=O)c3ccc(F)cc3)c3ccc(Cl)cc23)CC1
Ratio IC50 [2]: > 50
Ratio IC50 [3]: > 50
Ki [1]: 0.0107 µM
Ratio IC50 [4]: > 50
Ratio IC50 [5]: > 50
IC50 [6]: 1.78 µM
Kb [6]: 0.0035 µM

CCN1CCN(c2cn(S(=O)(=O)c3ccc(C(C)C)cc3)c3ccc(Br)cc23)CC1
Ki [1]: 0.0301 µM

CC(C)c1ccc(S(=O)(=O)n2cc(N3CCN(C)CC3)c3ccccc32)cc1
CL/F [9]: 2200 mL/min/kg
Vd [10]: 51.8 L/kg
% metabolism at 0.5 h, 2.5 µM [7]: 95%
bioavailability [11]: 8%
clearance [12]: 133 mL/min/kg
Cmax [13]: 40 ng/mL
IC50 (Cytochrome P450 3A4): 5.54 µM
Vz (Rattus norvegicus [14]): 436 L/kg
AUC [15]: 674 ng·h/mL
% metabolism at 0.5 h, 2.5 µM [8]: 80%
Ratio IC50 [2]: > 50
Ratio IC50 [3]: > 50
AUC [16]: 59 ng·h/mL
inhibition (Rattus norvegicus [17]): Active
Ki [1]: 0.0034 µM
half-life [18]: 4.47 h
Ratio IC50 [4]: > 50
Activity (Rattus norvegicus [19]): Active
Cmax [20]: 365 ng/mL
Ratio IC50 [5]: > 50
IC50 (Cytochrome P450 2D6): 39.2 µM
half-life [21]: 2.35 h
IC50 [6]: 0.31 µM
Kb [6]: 0.00053 µM

CCN1CCN(c2cn(S(=O)(=O)c3ccc(C(C)C)cc3)c3ccc(Cl)cc23)CC1
Ki [1]: 0.0305 µM

CN1CCN(c2cn(S(=O)(=O)c3ccc(F)cc3)c3ccccc23)CC1
% metabolism at 0.5 h, 2.5 µM [7]: 99%
IC50 (Cytochrome P450 3A4): 4.77 µM
% metabolism at 0.5 h, 2.5 µM [8]: 85%
Ratio IC50 [2]: > 50
Ratio IC50 [3]: > 50
Ki [1]: 0.0118 µM
Ratio IC50 [4]: > 50
Ratio IC50 [5]: > 50
IC50 (Cytochrome P450 2D6): 26.4 µM
IC50 [6]: 0.292 µM
Kb [6]: 0.0005 µM
